NSD2 inh: NSD2 histone methyltransferase inhibitors, primary screen, biochemical, AlphaScreen, single concentration, set 2 | Histone-lysine N-methyltransferase NSD2 (Homo sapiens), O96028 | NSD2 peptide methylation, 120 min | inhibition, % at 12.5 µM | 310,000 tested, 0.54% active | AID 743445, 2014; in the data active = inhibition above about 50%
LEDGF integ inh: blockers of LEDGF/p75-dependent integrase strand transfer – biochemical, TR-FRET, high throughput, primary screen; 370,000 tested, 0.64% active; HIV-1 integrase (with human LEDGF/p75); inhibition, % at 3.7 µM; AID 743269, 2014; TR-FRET IN-LEDGF/p75 DNA integration, Eu/Cy5;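 active = inhibition above the screen-wide mean plus 3 SD, cut at about 13% in these data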;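 also: signal is the Cy5 over europium emission ratio at 671 and 618 nm; 0% = plate median of compound wells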
TDP2 inh: human TDP2 enzyme inhibitors, primary screen, biochemical, epi absorbance, recombinant enzyme; Tyrosyl-DNA phosphodiesterase 2 (Homo sapiens), O95551; T5PNP hydrolysis, p-nitrophenol absorbance 415 nm; inhibition, % at 12.8 µM; 370,000 tested, 0.34% active; AID 720702, 2013;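 active = inhibition above the mean of all tested compounds plus 3 SD, set per campaign, cut at about 25% in these data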;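 also: 0% = DMSO with enzyme and 100% = buffer with substrate but no TDP2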
Target sequence (O95551 whole entry, looked up): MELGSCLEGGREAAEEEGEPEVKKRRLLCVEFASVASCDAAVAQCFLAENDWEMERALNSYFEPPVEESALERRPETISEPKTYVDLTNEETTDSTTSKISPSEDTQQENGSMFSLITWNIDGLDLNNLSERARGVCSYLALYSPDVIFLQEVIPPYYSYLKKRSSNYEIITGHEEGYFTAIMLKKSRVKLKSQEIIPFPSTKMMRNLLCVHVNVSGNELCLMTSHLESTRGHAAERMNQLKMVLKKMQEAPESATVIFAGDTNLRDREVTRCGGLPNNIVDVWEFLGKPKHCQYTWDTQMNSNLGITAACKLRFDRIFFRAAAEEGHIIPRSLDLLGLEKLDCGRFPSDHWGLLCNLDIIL
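Read-out basis: percent inhibition. System: recombinant human TDP2. Buffer or medium: Mg2+-containing Tris-HCl buffer, pH 7.5. Repeats: single replicate. Timing: reaction 2 h, 37 °C. Benchmarks: high control without enzyme, low control DMSO plus TDP2. Probe or stimulus: 5 mM T5PNP. Doses: 12.8 µM only. Measured by: epi absorbance of p-nitrophenol freed from T5PNP by hydrolysis.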
UCH37 inh: inhibitors of human UCH37 deubiquitinase, primary screen, biochemical, Ub-AMC cleavage, fluorescence. Ubiquitin carboxyl-terminal hydrolase isozyme L5 (Homo sapiens), Q9Y5K5. purified proteasome/UCH37. inhibition, % (concentration not given with the values). 330,000 tested, 0.33% active;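 active = mean inhibition over replicate wells above about 20%, limit read from the data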;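 also: 0% = compound-free wells with enzyme and 100% = wells lacking proteasome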
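Reagent: Ub-AMC substrate; assay system: Proteasome-associated human UCH37 deubiquitinase; controls: no-proteasome and no-compound wells; read-out: % inhibition of Ub-AMC cleavage fluorescence; timing: 30 min preincubation with enzyme, 25 min cleavage at room temperature; signal: AMC fluorescence from Ub-AMC cleavage, excitation 355 nm, emission 460 nm; buffer or medium: Tris-HCl pH 7.4 plus ovalbumin, ATP-MgCl2, DTT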
CASP6 VEID inh: human caspase-6 inhibitors, primary screen, biochemical, VEID-R110 fluorescence, single point, set 2 | purified caspase-6, Z-VEID-R110 cleavage fluorescence | inhibition, % at 12.5 µM | 350,000 tested, 0.53% active | AID 686996, 2013;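 active = mean inhibition across replicates at least about 35%, with every replicate also reaching that limit, limit read from the data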;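 also: 0% = median of neutral control wells and 100% = no fluorescence left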
Target sequence (P55212 24-179 limits assumed): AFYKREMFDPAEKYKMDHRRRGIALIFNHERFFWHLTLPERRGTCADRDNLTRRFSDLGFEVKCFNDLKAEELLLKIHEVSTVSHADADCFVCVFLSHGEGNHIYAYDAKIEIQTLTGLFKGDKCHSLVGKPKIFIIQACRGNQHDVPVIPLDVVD
Target sequence (P55212 194-293 limits assumed): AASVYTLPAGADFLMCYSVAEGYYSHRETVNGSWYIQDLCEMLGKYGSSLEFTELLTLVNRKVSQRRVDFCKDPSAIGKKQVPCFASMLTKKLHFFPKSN
* hit, by the source's call. This is a sample that favours compounds with a hit; in the whole collection about 1.3% have one here.

Results for CN1CCN(CC(=O)Nc2ccc(Cl)cc2Cl)CC1 ?
NSD2 inh: -1; LEDGF integ inh: -1; TDP2 inh: 6; UCH37 inh: -1; CASP6 VEID inh: 43*

Results for O=C(NNC(=O)c1ccccc1Br)c1ccc2nc[nH]c2c1 ?
NSD2 inh: -4; LEDGF integ inh: 3; TDP2 inh: -2; UCH37 inh: 0; CASP6 VEID inh: 47*

Results for CCOc1ccccc1C=NN1CCN(Cc2ccccc2)CC1 ?
UCH37 inh: 2

How did COc1ccc(CNC(=O)C2(CC3CC(c4ccccc4)=NO3)CCN(C(=O)C3CCCC3)CC2)cc1 (configuration not stated) do in these assays?
LEDGF integ inh: -4; TDP2 inh: -2; UCH37 inh: 30*; CASP6 VEID inh: -3

Results for CCOC(=O)CSc1nnc(-c2cc(OC)c(OC)c(OC)c2)o1 ?
NSD2 inh: 0; LEDGF integ inh: -1; TDP2 inh: 3; UCH37 inh: -1; CASP6 VEID inh: 2

What do the screens show for `O=S(=O)(c1ccc(F)cc1)c1snnc1-c1ccccc1`?
NSD2 inh: 4; LEDGF integ inh: 2; TDP2 inh: -1; UCH37 inh: 1; CASP6 VEID inh: 43*

Results for Cc1ccc(NC(=O)C(c2ccccc2)N2CCN(CC(=O)N3CCOCC3)CC2)cc1Cl (configuration not stated) ?
NSD2 inh: 9; LEDGF integ inh: -1; TDP2 inh: 7; UCH37 inh: 2; CASP6 VEID inh: 47*

Results for CCOc1ccc(S(=O)(=O)NCCC(=O)NCC2(N3CCCCC3)CCCCC2)cc1 ?
NSD2 inh: 0; LEDGF integ inh: 1; TDP2 inh: 17; UCH37 inh: 3; CASP6 VEID inh: 50*

Results for CC(CC(=O)Nc1cc(Cl)ccc1C)=NNC(N)=O ?
UCH37 inh: 2

Results for O=C(NN=Cc1ccccc1)c1[nH]ncc1Br ?
UCH37 inh: 4

How did O=C(C1=C[C@H](c2ccccc2)C[C@H](OCCCCO)O1)N1CCN(Cc2ccc3c(c2)OCO3)CC1 do in these assays?
LEDGF integ inh: 2; TDP2 inh: 2; UCH37 inh: 4; CASP6 VEID inh: 1

Results for CCOC(=O)c1c2ccc(OCC(=O)NN=Cc3ccc(C)cc3)cc2n2ccccc12 ?
UCH37 inh: -16

How did Cc1ccc(C=NNc2nnc(Cl)c3ccccc23)cc1 do in these assays?
UCH37 inh: 6

Results for O=C1C(=Cc2cn(-c3ccccc3)nc2-c2ccc(OCc3ccccc3F)cc2)SC(=S)N1CCS(=O)(=O)O ?
LEDGF integ inh: 1; TDP2 inh: 0; CASP6 VEID inh: 75*

What do the screens show for `Cc1c(C)n(CCN(C)C)c2ccc(C(=O)OCCN(C)C)cc12`?
NSD2 inh: 11; LEDGF integ inh: 1; TDP2 inh: 7; UCH37 inh: 6; CASP6 VEID inh: -50

How did O=C(NCCO)c1ccc2nc(-c3ccco3)c(-c3ccco3)nc2c1 do in these assays?
LEDGF integ inh: 77*; TDP2 inh: 47*; UCH37 inh: -39

Results for CCc1nnc(N/N=C/c2c(C)[nH]c3ccccc23)n1N ?
NSD2 inh: 6; LEDGF integ inh: 68*; TDP2 inh: 59*; CASP6 VEID inh: 4

Results for O=C(COC(=O)c1cc(-c2ccco2)nc2ccccc12)NCc1ccccc1 ?
NSD2 inh: -38; LEDGF integ inh: 7; TDP2 inh: -15; UCH37 inh: -125

How did CNc1nc2cc([N+](=O)[O-])c([N+](=O)[O-])cc2nc1NC do in these assays?
NSD2 inh: 4; LEDGF integ inh: -1; TDP2 inh: 3; UCH37 inh: 41*; CASP6 VEID inh: 2

How did CCOC(=O)c1c(C)oc2c1c(C=NCCO)c(O)c1ccccc12 do in these assays?
NSD2 inh: 101*; LEDGF integ inh: 0; TDP2 inh: 4; UCH37 inh: 11; CASP6 VEID inh: 8

Results for O=C(COC(=O)c1ccc([N+](=O)[O-])o1)Nc1ccc(Br)cc1F ?
NSD2 inh: 3; LEDGF integ inh: 7; TDP2 inh: 7; UCH37 inh: 8; CASP6 VEID inh: 38*

How did N#C/C(=C/c1ccc(-c2cc(C(=O)O)cc(C(=O)O)c2)o1)c1nc2ccccc2s1 do in these assays?
UCH37 inh: 28*

Results for CC(C)(C)c1ccc(C(=O)Nc2ccc(S(=O)(=O)Nc3cnc4ccccc4n3)cc2)cc1 ?
NSD2 inh: 20; LEDGF integ inh: -3; TDP2 inh: -8; UCH37 inh: 3; CASP6 VEID inh: 61*

Results for CCOC(=O)COc1ccc(Br)cc1/C=C/c1[nH]c(=O)[nH]c(=O)c1[N+](=O)[O-] ?
NSD2 inh: -1; LEDGF integ inh: -2; TDP2 inh: -49; CASP6 VEID inh: 40*

How did Cc1cc(C)nc(NS(=O)(=O)c2ccc(NC(=O)Nc3ccccc3)cc2)n1 do in these assays?
NSD2 inh: 36; LEDGF integ inh: -5; TDP2 inh: -7; UCH37 inh: 6; CASP6 VEID inh: 2

What do the screens show for `O=C1C=C(Nc2ccccc2)C(=O)c2ccccc21`?
LEDGF integ inh: -2; TDP2 inh: -6; UCH37 inh: 6; CASP6 VEID inh: -1

Results for Fc1ccc(/C=C/c2nnc(-c3cccs3)o2)cc1 ?
NSD2 inh: 51*; LEDGF integ inh: 2; TDP2 inh: 7; UCH37 inh: -22; CASP6 VEID inh: -3

How did COC(=O)C[C@@H]1CC[C@H](NC(=O)c2ccc3c(c2)OCO3)[C@@H](CO)O1 do in these assays?
LEDGF integ inh: -1; TDP2 inh: 13; CASP6 VEID inh: 43*

What do the screens show for `Oc1cccc(C=NN(Cc2ccccc2)c2ccccc2)c1`?
UCH37 inh: 8

How did C[C@H]1CN([C@@H](C)CO)S(=O)(=O)c2ccc(C#CCN(C)C)cc2O[C@H]1CN(C)Cc1ccc2c(c1)OCO2 do in these assays?
CASP6 VEID inh: 36*

How did COC(=O)NCc1ccc2c(c1)OCO2 do in these assays?
NSD2 inh: 2; LEDGF integ inh: -5; TDP2 inh: -9; UCH37 inh: 1

How did O=C(Nc1ccccc1)c1ccccc1OCc1cccc([N+](=O)[O-])c1 do in these assays?
NSD2 inh: 12; LEDGF integ inh: -3; TDP2 inh: -6; UCH37 inh: 5; CASP6 VEID inh: 36*

How did CCOc1cc(/C=C2\C(=N)N3N=C(S(C)(=O)=O)SC3=NC2=O)ccc1OCCOc1cccc(OC)c1 do in these assays?
NSD2 inh: 2; LEDGF integ inh: 1; TDP2 inh: 13; UCH37 inh: -1; CASP6 VEID inh: 45*

What do the screens show for `CC(OC(=O)C1CC(=O)N(Cc2ccco2)C1)C(=O)Nc1ccccc1[N+](=O)[O-]` (configuration not stated)?
NSD2 inh: -27; LEDGF integ inh: 0; TDP2 inh: 3; UCH37 inh: 6; CASP6 VEID inh: 3

What do the screens show for `O=C(Nc1ccc(S(=O)(=O)Nc2cnc3ccccc3n2)cc1)c1ccc(F)cc1`?
NSD2 inh: -2; LEDGF integ inh: 5; TDP2 inh: -22; UCH37 inh: -3; CASP6 VEID inh: 3

Source: PubChem (several laboratories)
